Drawing on ChEMBL document CHEMBL1145212, “Fluorinated diaryl sulfides as serotonin transporter ligands: synthesis, structure-activity relationship study, and in vivo evaluation of fluorine-18-labeled compounds as PET imaging agents” (J Med Chem, 2005), this text covers Ki for six compounds.

Assay type in all cases: cell-based
The target in test [1] is Sodium-dependent serotonin transporter (Homo sapiens, UniProt P31645). As to the kind of experiment: In vitro displacement of [3H]paroxetine from human serotonin transporter expressed in HEK293 cells.
Sequence of Sodium-dependent serotonin transporter (P31645 whole entry): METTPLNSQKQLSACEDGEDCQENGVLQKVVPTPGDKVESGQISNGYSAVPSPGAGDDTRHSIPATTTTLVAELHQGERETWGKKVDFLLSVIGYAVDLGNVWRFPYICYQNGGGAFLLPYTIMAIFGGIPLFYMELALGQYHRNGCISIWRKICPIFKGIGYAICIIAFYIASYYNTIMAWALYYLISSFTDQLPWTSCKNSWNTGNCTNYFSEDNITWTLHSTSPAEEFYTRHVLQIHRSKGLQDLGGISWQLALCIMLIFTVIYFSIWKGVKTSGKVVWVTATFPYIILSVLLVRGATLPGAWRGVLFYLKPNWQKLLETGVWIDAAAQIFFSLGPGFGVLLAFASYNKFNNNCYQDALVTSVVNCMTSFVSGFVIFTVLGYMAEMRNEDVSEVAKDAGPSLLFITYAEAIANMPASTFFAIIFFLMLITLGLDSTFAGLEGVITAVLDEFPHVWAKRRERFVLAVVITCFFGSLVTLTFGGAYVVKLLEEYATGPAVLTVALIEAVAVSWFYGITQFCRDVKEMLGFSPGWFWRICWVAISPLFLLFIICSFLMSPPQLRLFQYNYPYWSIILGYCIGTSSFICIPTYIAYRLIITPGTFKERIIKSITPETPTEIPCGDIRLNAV
Test [2] addresses Sodium-dependent dopamine transporter (Homo sapiens, UniProt Q01959). As to the kind of experiment: In vitro displacement of [3H]GBR-12935 from human dopamine transporter expressed in HEK293 cells. The method, boiled down: (§1)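 Competitive binding using cloned human transporters expressed in HEK-293 cells. NET was labelled with [³H]nisoxetine and DAT with [³H]GBR12935, following a previously published procedure.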

The target in test [3] is Sodium-dependent noradrenaline transporter (Homo sapiens, UniProt P23975). As to the kind of experiment: In vitro displacement of [3H]nisoxetine from human norepinephrine transporter expressed in HEK293 cells. The method, boiled down: as §1
Sequence of Sodium-dependent noradrenaline transporter (P23975 whole entry): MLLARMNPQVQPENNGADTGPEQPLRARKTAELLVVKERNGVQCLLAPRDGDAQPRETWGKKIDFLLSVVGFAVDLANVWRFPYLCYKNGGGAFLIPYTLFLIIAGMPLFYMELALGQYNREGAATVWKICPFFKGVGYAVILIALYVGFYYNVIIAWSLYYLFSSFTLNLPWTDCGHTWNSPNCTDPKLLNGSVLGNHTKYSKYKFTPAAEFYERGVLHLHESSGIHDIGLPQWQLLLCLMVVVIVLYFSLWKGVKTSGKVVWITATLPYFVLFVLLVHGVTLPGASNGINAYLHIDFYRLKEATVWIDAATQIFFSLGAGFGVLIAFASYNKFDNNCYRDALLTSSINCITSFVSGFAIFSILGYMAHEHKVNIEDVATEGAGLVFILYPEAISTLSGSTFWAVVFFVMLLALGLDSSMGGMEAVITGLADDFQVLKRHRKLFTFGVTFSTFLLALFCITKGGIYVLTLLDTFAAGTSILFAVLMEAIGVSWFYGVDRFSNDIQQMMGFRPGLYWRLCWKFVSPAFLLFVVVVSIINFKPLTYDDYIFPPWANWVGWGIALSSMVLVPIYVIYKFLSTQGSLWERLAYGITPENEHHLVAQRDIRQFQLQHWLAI
In general terms: Displacement assays read how much labelled ligand stays bound in the presence of the test substance.

Sequence of Sodium-dependent dopamine transporter (Q01959 whole entry): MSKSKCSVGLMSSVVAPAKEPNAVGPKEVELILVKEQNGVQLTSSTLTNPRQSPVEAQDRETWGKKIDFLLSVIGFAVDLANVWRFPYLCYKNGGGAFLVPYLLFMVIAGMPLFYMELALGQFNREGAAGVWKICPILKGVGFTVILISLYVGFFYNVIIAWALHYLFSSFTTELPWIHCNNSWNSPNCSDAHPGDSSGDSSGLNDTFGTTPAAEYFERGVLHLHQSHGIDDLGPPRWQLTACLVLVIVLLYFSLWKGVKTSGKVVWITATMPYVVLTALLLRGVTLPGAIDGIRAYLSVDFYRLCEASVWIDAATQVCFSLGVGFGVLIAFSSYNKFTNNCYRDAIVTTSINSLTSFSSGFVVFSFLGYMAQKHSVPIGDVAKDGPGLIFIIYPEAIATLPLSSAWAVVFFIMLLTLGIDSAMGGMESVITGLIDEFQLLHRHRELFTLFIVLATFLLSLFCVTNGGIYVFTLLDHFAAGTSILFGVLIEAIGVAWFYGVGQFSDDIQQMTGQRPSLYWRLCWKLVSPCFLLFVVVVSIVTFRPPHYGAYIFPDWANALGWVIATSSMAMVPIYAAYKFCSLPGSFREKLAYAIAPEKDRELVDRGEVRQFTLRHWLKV

Compound `CN(C)Cc1ccccc1Sc1ccc(I)cc1N` had a Ki in test [1] of 0.00107 µM.

Turning to `C=CCNCc1ccccc1Sc1ccc(C)cc1N`, the Ki came to 2.91 µM in test [2] and 3.82 µM in test [3].

As to `CN(C)Cc1ccccc1Sc1ccc(CO)cc1N`, the results for the Ki in test [2], in test [1] and in test [3] were 3.61 µM, 0.0008 µM and 0.787 µM, respectively.

Take `Cc1cc(N)c(Sc2ccccc2CN(C)C)cc1F`: the Ki was over 10 µM in test [2], 0.179 µM in test [1] and 7.04 µM in test [3].

With `CCCNCc1ccccc1Sc1ccc(C)cc1N`, the Ki in test [2] was 3.55 µM; in test [3], over 10 µM.

For the compound `Cc1ccc(Sc2ccccc2CN)c(N)c1`, the Ki in test [2] was 5.3 µM; in test [1], 0.03 µM; in test [3], 4.44 µM.

One may read the Ki as the equilibrium dissociation constant of an inhibitor or competing ligand from its target. A high value points to a looser hold on the target.
